# Reference: ChEMBL document CHEMBL1128382, “N4-unsubstituted N1-arylpiperazines as high-affinity 5-HT1A receptor ligands” (J Med Chem, 1995)
# Target: T1, 5-hydroxytryptamine receptor 1A (Rattus norvegicus, UniProt P19327)
# T1 sequence (P19327 whole entry): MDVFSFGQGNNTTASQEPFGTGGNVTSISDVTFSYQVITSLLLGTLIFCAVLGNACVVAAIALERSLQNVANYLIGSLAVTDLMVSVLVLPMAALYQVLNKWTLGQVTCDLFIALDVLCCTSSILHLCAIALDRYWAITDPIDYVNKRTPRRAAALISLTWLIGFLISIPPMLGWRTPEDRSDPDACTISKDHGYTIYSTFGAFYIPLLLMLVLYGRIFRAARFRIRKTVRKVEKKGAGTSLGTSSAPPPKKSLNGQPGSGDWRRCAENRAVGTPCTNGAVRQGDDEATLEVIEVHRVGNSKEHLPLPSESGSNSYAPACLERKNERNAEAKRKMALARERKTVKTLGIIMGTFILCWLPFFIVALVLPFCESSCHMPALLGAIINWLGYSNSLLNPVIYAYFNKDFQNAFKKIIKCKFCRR
# Assay: Displacement of [3H]2-(di-N-propylamino)-8-hydroxytetralin from central 5-hydroxytryptamine 1A receptor recognition sites in rat frontal cortex homogenates.
# Type: tissue-based
# Procedure, shortened: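 Competition binding against tritiated 8-OH-DPAT in rat frontal cortex homogenate. Ki values come from n separate determinations, each testing four to six ligand concentrations in triplicate.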
row,SMILES,Ki [nM]
1,COc1ccc(N2CCNCC2)c2occc12,430
2,c1ccc2c(N3CCNCC3)cccc2c1,18
3,Clc1ccc2c(c1N1CCNCC1)OCCO2,200
4,c1cc(N2CCNCC2)c2[nH]ccc2c1,200
5,COc1cccc(N2CCNCC2)c1OC,1000
6,Cc1cc(N2CCNCC2)c2occc2c1,120
7,C1=COc2c(cccc2N2CCNCC2)O1,12
8,COc1cccc(N2CCNCC2)c1,320
9,CC1=COc2c(cccc2N2CCNCC2)O1,5.2
10,Brc1ccc(N2CCNCC2)c2occc12,300
11,c1cc2c(c(N3CCNCC3)c1)CCCC2,84
12,Fc1cc(N2CCNCC2)c2occc2c1,105
13,Brc1cc(N2CCNCC2)c2occc2c1,35
14,COc1ccc(N2CCNCC2)cc1,20000
15,Cc1ccc(N2CCNCC2)c2occc12,220
16,N#Cc1ccc2ccoc2c1N1CCNCC1,220
17,c1ccc(N2CCNCC2)cc1 [PHENYLPIPERAZINE],500
18,Fc1ccc(N2CCNCC2)c2occc12,18
19,Cc1coc2c(N3CCNCC3)cccc12,73
20,O=[N+]([O-])c1ccc2ccoc2c1N1CCNCC1,140
21,Cc1cc2cccc(N3CCNCC3)c2o1,13
22,COc1ccc2c(c1N1CCNCC1)OCCO2,> 10000
23,COc1cc(N2CCNCC2)c2occc2c1,28
24,Fc1ccc2ccoc2c1N1CCNCC1,5.8
25,c1cc(N2CCNCC2)c2sccc2c1,9.9
26,Brc1coc2c(N3CCNCC3)cccc12,130
